Published values of several laboratories.
Protocols differ between the studies behind these lines.
Target: Serine/threonine-protein kinase haspin (HASPIN, Homo sapiens, UniProt Q8TF76)
One construct used (Q8TF76 1-798): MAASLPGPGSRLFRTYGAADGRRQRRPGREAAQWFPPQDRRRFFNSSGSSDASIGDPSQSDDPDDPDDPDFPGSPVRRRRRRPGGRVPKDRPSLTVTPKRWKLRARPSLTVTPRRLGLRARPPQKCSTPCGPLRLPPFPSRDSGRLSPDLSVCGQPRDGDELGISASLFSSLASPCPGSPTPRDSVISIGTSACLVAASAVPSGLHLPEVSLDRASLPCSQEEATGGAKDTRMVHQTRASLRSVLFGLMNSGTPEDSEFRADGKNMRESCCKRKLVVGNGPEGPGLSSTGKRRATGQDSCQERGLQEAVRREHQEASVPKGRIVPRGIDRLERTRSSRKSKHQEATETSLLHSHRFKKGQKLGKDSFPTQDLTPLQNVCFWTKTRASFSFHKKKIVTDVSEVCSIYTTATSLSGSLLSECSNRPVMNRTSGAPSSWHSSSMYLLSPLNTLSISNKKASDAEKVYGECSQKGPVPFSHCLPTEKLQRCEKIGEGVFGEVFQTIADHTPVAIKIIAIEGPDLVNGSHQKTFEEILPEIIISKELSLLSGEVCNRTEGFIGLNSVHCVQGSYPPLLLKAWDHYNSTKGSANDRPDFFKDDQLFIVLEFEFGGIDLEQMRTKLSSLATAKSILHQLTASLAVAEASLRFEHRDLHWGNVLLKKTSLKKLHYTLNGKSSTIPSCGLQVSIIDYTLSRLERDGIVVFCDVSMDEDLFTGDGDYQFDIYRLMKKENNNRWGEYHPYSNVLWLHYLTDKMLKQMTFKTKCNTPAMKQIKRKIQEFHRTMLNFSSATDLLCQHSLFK

| SMILES | read-out | mode | technique | concentration | endpoint | value |
| --- | --- | --- | --- | --- | --- | --- |
| Cn1cncc1[C@](O)(COc1ccc(C#N)cc1-c1ccc(OC(F)(F)F)cc1)c1ccc(C#N)cc1 | cell-free assay |  | competition with immobilised ligand | 1 µM | remaining binding | 100% |
| CC(C)(C)c1cc(C=C(C#N)C#N)cc(Br)c1O | enzyme activity | inhibitor |  | 0.5 µM | remaining activity | 67.2% |
| Nc1ncc(-c2nc(N3CCOCC3)nc(N3CCOCC3)n2)c(C(F)F)n1 | binding |  | competition with immobilised ligand | 10 µM | remaining binding | 71% |
| Cn1cc(-c2cc(F)cc(N3CCn4c(cc5c4CCCC5)C3=O)c2CO)cc(Nc2ccc(N3CCN(C4COC4)CC3)cn2)c1=O | enzyme activity | inhibitor |  | 0.1 µM | inhibition | 8% |
| COc1ncccc1-c1cnn2ccc(N3CCN(C(=O)OC(C)C)CC3)nc12 | binding |  | competition with immobilised ligand | 1 µM | remaining binding | 80% |
| N#CC1(c2ccccn2)CCN(Cc2cc(C(=O)O)c(=O)n3ccccc23)CC1 | cell-free assay |  | competition with immobilised ligand | 1 µM | remaining binding | 100% |
| C#Cc1n[nH]c2c(-c3cn([C@@H](C)c4ccccc4)c(=O)[nH]c3=O)cc(F)cc12 | enzyme activity | inhibitor |  | 0.1 µM | inhibition | -5.9% |
| Cn1cc(-c2cccc(N3CCc4c(sc5c4CC(C)(C)C5)C3=O)c2CO)cc(Nc2ccncn2)c1=O | enzyme activity | inhibitor |  | 1 µM | inhibition | -1% |
| O=c1[nH]c2ccccc2n1C1CCN(Cc2ccc(-c3[nH]c4cc5ncnc5cc4nc3-c3ccccc3)cc2)CC1 | cell-free assay |  |  | 0.5 µM | remaining signal | 106% |
| C#Cc1n[nH]c2c(-c3cn(C(C)c4ccccn4)c(=O)[nH]c3=O)cc(F)cc12 (stereo not shown) | enzyme activity | inhibitor |  | 1 µM | inhibition | 18.9% |
